Here are results for 28 compounds from ChEMBL document CHEMBL1153381, “Discovery of 2-(5-nitrothiazol-2-ylthio)benzo[d]thiazoles as novel c-Jun N-terminal kinase inhibitors” (Bioorg Med Chem, 2009).

Series [1] is described as follows: Inhibition of cJNK phosphorylation by Lantha screen assay.
Series [2] can be described thus: Inhibition of cJNK phosphorylation by pepJIP1 displacement DELFIA assay.
The target in series [3] is Mitogen-activated protein kinase 14 (Homo sapiens, UniProt Q16539). Description: Inhibition of p38alpha.
Chain of Mitogen-activated protein kinase 14 (Q16539 whole entry): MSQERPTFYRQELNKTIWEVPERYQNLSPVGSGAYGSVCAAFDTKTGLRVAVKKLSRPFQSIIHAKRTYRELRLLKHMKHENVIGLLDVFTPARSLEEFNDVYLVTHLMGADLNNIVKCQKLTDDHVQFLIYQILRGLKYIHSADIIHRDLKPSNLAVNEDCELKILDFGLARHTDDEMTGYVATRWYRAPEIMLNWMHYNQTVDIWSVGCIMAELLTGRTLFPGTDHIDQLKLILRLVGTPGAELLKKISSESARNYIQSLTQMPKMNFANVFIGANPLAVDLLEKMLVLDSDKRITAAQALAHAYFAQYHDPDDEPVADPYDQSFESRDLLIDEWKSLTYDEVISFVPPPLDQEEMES
For series [4], the target named is RAC-alpha serine/threonine-protein kinase (Homo sapiens) (UniProt P31749). Description: Inhibition of AKT at 100 uM.
Chain of RAC-alpha serine/threonine-protein kinase (Homo sapiens) (P31749 whole entry): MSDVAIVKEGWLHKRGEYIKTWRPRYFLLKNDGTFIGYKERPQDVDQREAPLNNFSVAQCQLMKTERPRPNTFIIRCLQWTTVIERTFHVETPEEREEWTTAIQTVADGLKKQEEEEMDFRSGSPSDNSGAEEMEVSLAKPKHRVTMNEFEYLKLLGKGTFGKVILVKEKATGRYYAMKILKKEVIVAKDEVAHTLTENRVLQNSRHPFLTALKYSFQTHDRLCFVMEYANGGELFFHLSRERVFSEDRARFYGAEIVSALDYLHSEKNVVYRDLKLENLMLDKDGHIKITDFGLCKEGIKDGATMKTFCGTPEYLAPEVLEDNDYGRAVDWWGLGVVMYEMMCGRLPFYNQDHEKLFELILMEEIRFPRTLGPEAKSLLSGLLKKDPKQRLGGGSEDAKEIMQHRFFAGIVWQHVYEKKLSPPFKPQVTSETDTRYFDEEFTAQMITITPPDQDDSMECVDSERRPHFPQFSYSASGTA
The target in the next series is Furin (Homo sapiens, UniProt P09958). As to the kind of experiment: Inhibition of furin.
Chain of Furin (P09958 whole entry): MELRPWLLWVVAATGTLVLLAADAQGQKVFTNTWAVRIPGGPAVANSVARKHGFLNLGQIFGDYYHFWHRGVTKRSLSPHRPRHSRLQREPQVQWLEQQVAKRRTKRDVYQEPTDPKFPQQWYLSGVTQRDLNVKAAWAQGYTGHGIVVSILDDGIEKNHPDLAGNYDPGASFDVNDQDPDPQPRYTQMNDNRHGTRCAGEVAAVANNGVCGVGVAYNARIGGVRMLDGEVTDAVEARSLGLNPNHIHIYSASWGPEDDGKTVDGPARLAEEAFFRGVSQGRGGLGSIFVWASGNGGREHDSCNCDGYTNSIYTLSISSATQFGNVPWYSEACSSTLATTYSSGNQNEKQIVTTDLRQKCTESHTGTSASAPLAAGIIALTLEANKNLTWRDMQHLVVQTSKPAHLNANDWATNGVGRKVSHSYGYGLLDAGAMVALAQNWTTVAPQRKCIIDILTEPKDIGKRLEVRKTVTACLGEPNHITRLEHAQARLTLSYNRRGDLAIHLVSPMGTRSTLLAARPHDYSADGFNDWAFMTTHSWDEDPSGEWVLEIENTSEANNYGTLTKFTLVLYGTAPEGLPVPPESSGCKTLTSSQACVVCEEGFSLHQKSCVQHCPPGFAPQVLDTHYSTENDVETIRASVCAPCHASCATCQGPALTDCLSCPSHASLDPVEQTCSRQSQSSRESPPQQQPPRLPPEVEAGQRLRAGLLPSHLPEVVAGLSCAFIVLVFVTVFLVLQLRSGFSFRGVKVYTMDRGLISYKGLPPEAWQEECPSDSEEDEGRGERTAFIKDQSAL
A short description of series [5]: Inhibition of lethal factor.
A further series relates to Liver microsomes. As to the kind of experiment: Metabolic stability in rat liver microsomes assessed as half life. The class given is ADME, Microsome. The gist of the method:
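Rat liver microsomes (1 mg/mL protein) with 4 μM compound and 2 mM NADPH in 50 mM phosphate pH 7.2, after 5 min preincubation, incubated 1 h at 37.5 °C. Aliquots taken every 15 min were quenched with methanol plus internal standard and analysed by LC–MS. Run in duplicate with 2 control compounds of known half-life.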
(In general: Liver microsomes are a subcellular fraction often used to study metabolism.)

Series [6] can be described thus: Metabolic stability in rat plasma assessed as drug level remaining after 1 hr. The format is ADME, cell-free. The settings on record: read-out: Stability. The gist of the method: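 Fresh rat plasma with 1 μM compound (2.5% final DMSO) at 37 °C, stopped at 0, 30 and 60 min with methanol plus internal standard, analysed by LC–MS. Percent parent remaining was taken against 0 min from peak-area ratios to internal standard. Run in duplicate with a plasma-labile positive control.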

Series [7] in a line: Inhibition of cJNK phosphorylation in TNF-alpha-stimulated HL60 cells by Lantha screen assay. The settings on record: HL-60. The format is cell-based.

Structures are written as SMILES.

By IC50 is commonly meant the point on the concentration scale where inhibition reaches its midpoint. Read a high IC50 as lower potency. `Nc1ncnc2nc(Sc3ncc([N+](=O)[O-])s3)[nH]c12`: the half-maximal inhibitory concentration (IC50) in series [1] is 27 µM; in series [2], greater than 1 µM.
For the compound `O=[N+]([O-])c1cnc(Sc2nc3cc(S(=O)(=O)O)ccc3[nH]2)s1`, the IC50 in series [1] is greater than 50 µM.
By inhibition is commonly meant the drop in the measured response relative to a control, in per cent. Higher therefore signals strong suppression. `COc1ccc2sc(Sc3ncc([N+](=O)[O-])s3)nc2c1`: the half-maximal inhibitory concentration (IC50) was 1.8 µM in series [1]; 0.1 µM in series [2]; greater than 100 µM in series [3]; greater than 50 µM against Furin; greater than 100 µM in series [5]. The compound further gave an inhibition in [4] of 5%.
In the case of `Cc1ccc2nc(Sc3ncc([N+](=O)[O-])s3)oc2c1`, the IC50 is greater than 50 µM in [1] and 0.29 µM in series [2].
Turning to `Nc1ncnc2[nH]c(SCc3ccc(C(=O)O)cc3)nc12`, the midpoint of inhibition in series [1], the IC50, lay at 70 µM.
Same read-out and setting: the value for `CCOc1ccc2nc(Sc3ncc([N+](=O)[O-])s3)sc2c1` was greater than 50 µM.
Regarding `O=[N+]([O-])c1cnc(Sc2nc3ccccc3[nH]2)s1`, the IC50 stood at 8.1 µM in [1] and 0.67 µM in series [2].
Consider `Cc1ccc2[nH]c(Sc3ncc([N+](=O)[O-])s3)nc2c1`, for which the IC50 was found to be 3.8 µM in series [1] and 0.02 µM in series [2].
`O=[N+]([O-])c1ccc2nc(Sc3ncc([N+](=O)[O-])s3)[nH]c2c1`: the IC50 is 6.4 µM in [1] and 3.2 µM in series [2].
`O=[N+]([O-])c1cnc(Sc2nc3cc(C(F)(F)F)ccc3[nH]2)s1`: the IC50 in series [1] was determined as 20.2 µM; in series [2], 0.14 µM.
`O=[N+]([O-])c1ccc(Sc2nc3ccccc3o2)c([N+](=O)[O-])c1` displayed an IC50 in [1] greater than 100 µM.
Turning to `O=[N+]([O-])c1cnc(Sc2nc3ncccc3s2)s1`, the IC50 in [1] came out at 4.2 µM; in series [2], 0.4 µM.
Consider `CO/N=C(\C(=O)Sc1nc2ccccc2s1)c1csc(N)n1`, for which the IC50 in series [1] is greater than 50 µM; in series [2], 1.7 µM.
`Cc1nnc(Sc2nc3ccc(Cl)cc3s2)n1-c1ccc2c(c1)OCCO2` returned an IC50 in series [1] greater than 50 µM.
As for `O=[N+]([O-])c1cnc(Sc2nc3cc(Cl)ccc3o2)s1`, the IC50 in [1] was 27 µM; in series [2], 0.11 µM.
In turn, `Cn1c(Sc2nc3ccc(Cl)cc3s2)nnc1-c1ccc(Cl)cc1Cl` yielded an IC50 in series [1] greater than 50 µM.
For the compound `Cn1c(Sc2nc3ccc(Cl)cc3s2)nnc1-c1cccs1`, in series [1], the IC50 was greater than 50 µM.
As for `O=[N+]([O-])c1cnc(Sc2nc3ccc(Cl)cc3s2)s1`, the results for the IC50 in [1] and in series [2] were greater than 50 µM and 0.796 µM, respectively.
With `Cn1c(Sc2nc3ccc(Cl)cc3s2)nnc1-c1ccc2ncccc2c1`, the IC50 in series [1] is greater than 50 µM.
With `Nc1nc(Sc2ncc([N+](=O)[O-])s2)c2nc[nH]c2n1`, the figures for the IC50 in series [1] and in [2] were 55 µM and 1 µM, respectively.
`O=[N+]([O-])c1cnc(Sc2nc3ccccc3s2)s1`: the IC50 in [1] was 1.8 µM; in series [2], 0.16 µM; in [3], greater than 100 µM; on Furin it was greater than 50 µM; in [5], greater than 100 µM; in series [7] it was 15 µM. The inhibition in series [4] worked out at 2%. Also, in the series on Liver microsomes, the t1/2 worked out at 1.17 h. Besides, the remaining at 1 h in series [6] came to 80%.
For `COc1ccc2[nH]c(Sc3ncc([N+](=O)[O-])s3)nc2c1`, the IC50 was found to be 4.7 µM in [1] and 0.13 µM in [2].
The matching figures for `O=[N+]([O-])c1cnc(Sc2nc3cc(Cl)ccc3s2)s1`: greater than 50 µM and greater than 1 µM.
In turn, `O=C(O)c1ccc(CSc2nc3ccccc3[nH]2)cc1` returned an IC50 in [1] greater than 100 µM.
Consider `Cn1c(Sc2ncc([N+](=O)[O-])s2)nc2ccccc21`, for which the IC50 in [1] was greater than 50 µM; in series [2], 1.5 µM.
For the compound `O=[N+]([O-])c1cnc(Sc2nc3ccccc3o2)s1`, the IC50 in series [1] is 2.7 µM; in series [2] it was 0.24 µM.
As to `COc1ccccc1-c1nnc(Sc2nc3ccc(Cl)cc3s2)n1-c1ccccc1`, the IC50 in series [1] is greater than 50 µM.
In the case of `O=[N+]([O-])c1cnc(Sc2nc3cc(Cl)c(Cl)cc3[nH]2)s1`, the values for the IC50 in series [1] and in series [2] were 23 µM and 1.5 µM, respectively.
